Laboratory results as given in ChEMBL document CHEMBL1125049, “Aporphines as antagonists of dopamine D-1 receptors” (J Med Chem, 1990).
Calls of active or inactive are those of the source. The rule behind the calls is not given here.

Experiments:
Rattus norvegicus [1] = species on record: Rattus norvegicus; type: functional
Rattus norvegicus [2] = species on record: Rattus norvegicus; type: functional; remark: listed apart in the source
D(2) dopamine receptor = D(2) dopamine receptor (Rattus norvegicus, UniProt P61169); experiment: In vitro binding affinity towards rat Dopamine receptor D2 by [3H]spiperone displacement.
Rattus norvegicus [3] = species on record: Rattus norvegicus; experiment: Ability to stimulate adenylate cyclase in rat retinal tissue over basal levels; NS=no significant stimulation; type: functional
Procedure, shortened: (§1)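 Agonist mode: adenylate cyclase stimulation measured in rat retinal tissue in vitro, with (R)-apomorphine as positive control for D-1 agonist activity; assay run by a previously published adenylate cyclase procedure.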

D(1A) dopamine receptor = D(1A) dopamine receptor (Rattus norvegicus, UniProt P18901)
Rattus norvegicus [4] = species on record: Rattus norvegicus; experiment: Ability to block adenylate cyclase stimulation caused by 10 uM dopamine in rat retinal tissue in vitro at a concentration of 100 uM; type: functional
Rattus norvegicus [5] = species on record: Rattus norvegicus; experiment: Ability to stimulate adenylate cyclase in rat retinal tissue over basal levels; type: functional
Procedure, shortened: as §1

[6] = Activity was determined against Adenylate cyclase

Sequence of D(1A) dopamine receptor (P18901 whole entry): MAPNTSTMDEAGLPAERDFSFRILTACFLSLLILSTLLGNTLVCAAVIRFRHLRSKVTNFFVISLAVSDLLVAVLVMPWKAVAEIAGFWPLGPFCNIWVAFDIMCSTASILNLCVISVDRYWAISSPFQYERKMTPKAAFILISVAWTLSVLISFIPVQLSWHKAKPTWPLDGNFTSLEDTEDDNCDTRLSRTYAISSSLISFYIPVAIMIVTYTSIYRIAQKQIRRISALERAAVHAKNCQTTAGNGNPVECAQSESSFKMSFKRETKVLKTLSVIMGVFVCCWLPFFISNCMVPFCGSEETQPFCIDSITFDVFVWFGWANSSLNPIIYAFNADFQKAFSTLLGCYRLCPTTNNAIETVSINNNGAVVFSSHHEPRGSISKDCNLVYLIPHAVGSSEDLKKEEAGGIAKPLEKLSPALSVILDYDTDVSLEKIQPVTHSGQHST
Sequence of D(2) dopamine receptor (P61169 whole entry): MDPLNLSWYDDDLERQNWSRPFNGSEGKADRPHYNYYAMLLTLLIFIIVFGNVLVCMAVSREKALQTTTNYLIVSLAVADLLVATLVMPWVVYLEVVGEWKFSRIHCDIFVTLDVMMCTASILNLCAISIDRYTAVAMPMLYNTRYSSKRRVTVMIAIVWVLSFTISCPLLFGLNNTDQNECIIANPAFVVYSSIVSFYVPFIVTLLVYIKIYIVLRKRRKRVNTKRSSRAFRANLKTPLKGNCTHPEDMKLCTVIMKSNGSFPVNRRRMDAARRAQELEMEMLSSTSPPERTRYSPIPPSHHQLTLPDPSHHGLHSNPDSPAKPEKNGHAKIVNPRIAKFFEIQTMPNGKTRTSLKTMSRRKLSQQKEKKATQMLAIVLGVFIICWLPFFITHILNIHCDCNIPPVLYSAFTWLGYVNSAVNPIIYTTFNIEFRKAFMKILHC

SMILES	Inhibition (Rattus norvegicus [1])	Inhibition (Rattus norvegicus [2])	IC50 (D(2) dopamine receptor)	inhibition (Rattus norvegicus [3])	IC50 (D(1A) dopamine receptor)	Stimulation (Rattus norvegicus [3])	Inhibition (Rattus norvegicus [4])	Stimulation (Rattus norvegicus [5])	IC50 [6]
CN1CCc2cccc3c2[C@H]1Cc1c([N+](=O)[O-])ccc(O)c1-3	33.5%	7.2%							
CN1CCc2cccc3c2[C@H]1Cc1ccc(Br)c(O)c1-3	87.8%	24.4%	0.664 µM	inactive	0.171 µM				
CN1CCc2cccc3c2[C@@H]1Cc1cccc(O)c1-3	38%	0.8%	2.24 µM		5.06 µM	inactive			
CN1CCc2cccc3c2[C@H]1Cc1cc(Br)cc(O)c1-3	73.4%	5.3%	2.58 µM	inactive	0.818 µM				
COc1cccc2c1-c1cccc3c1[C@@H](C2)N(C)CC3	31.7%	7.7%	2.16 µM		3.28 µM				
CN1CCc2cccc3c2[C@H]1Cc1c(Cl)ccc(O)c1-3	71.6%	12.6%	0.5 µM		0.561 µM				
CN1CCc2cccc3c2[C@H]1Cc1c(Br)ccc(O)c1-3	83.3%	13.1%	0.449 µM		0.181 µM	inactive			
CN1CCc2cccc3c2[C@@H]1Cc1c(Br)ccc(O)c1-3	79.4%	11.9%	> 10 µM		8.61 µM				
CCCN1CCC[C@@H]2Cc3nc(N)ncc3C[C@H]21 [QUINELORANE]			0.151 µM		> 10 µM	inactive	6.8%		
CN1CCc2cccc3c2[C@H]1Cc1ccc(O)c(O)c1-3 [APOMORPHINE]								91.5%	
CN1CCc2cccc3c2[C@@H]1Cc1ccc(Br)c(O)c1-3	54.2%	9.8%	2.93 µM		3.34 µM				
CN1CCc2cccc3c2[C@@H]1Cc1cc(Br)cc(O)c1-3	3.2%	16.8%	> 1 µM		> 1 µM				
COc1ccc2c(c1O)-c1cccc3c1[C@@H](C2)N(C)CC3 [APOCIDEINE]	5.7%		2.08 µM		13.3 µM	inactive			
CN1CCc2cccc3c2[C@H]1Cc1cccc(O)c1-3	87.8%	31.2%	0.058 µM		0.107 µM	inactive			
CN1CCc2cc(Cl)c(O)cc2[C@@H](c2ccccc2)C1 [SCH-23390]	89.7%	86%							0.003 µM
COc1cccc2c1-c1cccc3c1[C@H](C2)N(C)CC3	0%	0.7%	0.829 µM		12.1 µM				
COc1ccc2c(c1O)-c1c3c(cc4c1[C@H](C2)N(C)CC4)OCO3 [(S)-BULBOCAPNINE]	85.1%	24.4%	14 µM		0.739 µM				
CN1CCc2cccc3c2[C@H]1Cc1c(Br)cc(Br)c(O)c1-3	45.9%	8.5%	> 1 µM		> 1 µM				
CN1CCc2cccc3c2[C@@H]1Cc1ccc(O)c(O)c1-3 [(S)APOMORPHINE]	42.3%								
CN1CCc2cccc3c2[C@H]1Cc1ccc(Cl)c(O)c1-3	82%	19.7%	0.803 µM		0.637 µM				
